From PubChem BioAssay
Rows were chosen to be rich in hits. Some 3% of all compounds tested hit in one or more screens of this group.
SENP1 FRET inh: human SENP1 catalytic domain inhibitors, primary screen, biochemical, FRET, uHTS | Sentrin-specific protease 1 (Homo sapiens), Q9P0U3 | recombinant SENP1 catalytic domain, CyPet-SUMO1-YPet FRET cleavage | inhibition, % at 10 µM | hit rate 0.21% among 360,000 | AID 624204, 2012;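 active = inhibition at least 30% at 10 µM, raw YFP signal under a set limit, fluorescence ratio 0.5 to 1.5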
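Compound: 10 µM single point, 0.5% DMSO; Test system: hSENP1 catalytic domain, recombinant; Timing: 50 min reaction at room temperature; Technique: FRET, CFP and YFP emission; Control set: no-enzyme wells low, DMSO-plus-enzyme wells high control.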
Exocytosis inh: LAMP-1 surface exposure blockers, TALL-104 cells – cell-based, flow cytometry, MLPCN library, primary screen; TALL-104 LAMP-1 surface exposure; cells stimulated with thapsigargin and PMA; inhibition, % at 10 µM; hit rate 0.66% among 360,000; AID 651702, 2012;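 active = inhibition above about 55%, limit read from the data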
HNF4A DNA FP: change in binding of human HNF4A to DNA, primary screen, biochemical, fluorescence polarization, FITC-DNA. 1 h. activity change, % at 10 µM. hit rate 0.3% among 360,000. AID 1224865, 2016; in the data active = activity change above about 30%, passing the limit was not always enough
Target sequence (P41235 whole entry, looked up): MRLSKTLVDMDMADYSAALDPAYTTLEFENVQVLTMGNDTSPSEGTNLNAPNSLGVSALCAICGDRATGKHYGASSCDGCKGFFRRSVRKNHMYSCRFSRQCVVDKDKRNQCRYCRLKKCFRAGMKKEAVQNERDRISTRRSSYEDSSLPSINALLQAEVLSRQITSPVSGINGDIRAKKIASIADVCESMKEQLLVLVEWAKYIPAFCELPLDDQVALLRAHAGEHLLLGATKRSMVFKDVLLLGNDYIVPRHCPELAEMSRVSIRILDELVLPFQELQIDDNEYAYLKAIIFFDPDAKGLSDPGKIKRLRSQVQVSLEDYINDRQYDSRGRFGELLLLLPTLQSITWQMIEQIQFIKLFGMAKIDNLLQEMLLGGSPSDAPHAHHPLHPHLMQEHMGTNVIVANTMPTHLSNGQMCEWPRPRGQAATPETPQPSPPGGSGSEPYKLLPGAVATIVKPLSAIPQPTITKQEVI
Myeloid diff MLP: induction of myeloid progenitor differentiation, primary screen, cell-based, flow cytometry, MLPCN library; ER-HoxA9 myeloid progenitors, lysozyme-GFP differentiation; calls only at 10 µM; hit rate 1% among 360,000; AID 624256, 2012;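 active = normalized GFP-positive differentiation at or above the plate's own cutoff, the solvent-only control mean plus 3 SD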;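 also: cells exposed to compound for four days before flow analysis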
DSG3 Ab inh: inhibitors of pemphigus antibody binding to DSG3, primary screen, biochemical, bead-based, flow cytometry, scFv-GFP; DSG3-coupled beads, scFv-anti-DSG3-GFP binding; stronger effect = lower value; hit rate 0.48% among 310,000; AID 588358, 2011; binding (percent of control), % at 10 µM; Desmoglein-3 (Homo sapiens), P32926;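 active = binding more than 3 SD below its plate's average and above zero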
Cardio protect: cardioprotection against H2O2-induced cell death, primary screen, uHTS, H9c2 cells, ATPLite luminescence; H9c2 cardiomyocytes, H2O2 injury protection, 2 h; protection from H2O2 cell death, % at 20 µM; hit rate 0.63% among 360,000; AID 588492, 2011;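 active = compounds giving at least 50% protection of heart cells from peroxide-induced death in the single-dose screen, raw or plate-pattern-corrected value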
Numbers stand for hits; n = inactive; u = inconclusive; x = not tested or not shown; + = active, no number.

SMILES	SENP1 FRET inh	Exocytosis inh	HNF4A DNA FP	Myeloid diff MLP	DSG3 Ab inh	Cardio protect
O=C(N[C@@H]1C/C=C\C[C@@H](CC(=O)N(CCO)Cc2ccccc2)C(=O)NCCOC1=O)OCC1c2ccccc2-c2ccccc21	n	n	n	n	n	n
O=C(/C=C/c1cccc([N+](=O)[O-])c1)Nc1cccc(NC(=O)c2cccs2)c1	n	n	n	n	n	81
CCS(=O)(=O)N1N=C(c2cccc(NS(C)(=O)=O)c2)CC1c1ccc(C)cc1 (centres undefined)	n	n	n	+	n	n
Cc1ccc(C(=O)NN2C(=O)/C(=C/c3cccn3C)SC2=S)cc1	n	n	88	n	n	n
Cc1nnc(NC(=O)c2ccc(-c3ccc(Cl)cc3)o2)s1	n	n	n	n	22	n
CCCCNC(=O)c1onc(CSc2ccc(OC)cc2)c1C(=O)O	n	n	n	n	n	n
CC1(C)OC1COc1c2ccoc2cc2oc(=O)ccc12 (centres undefined)	n	80	n	n	n	n
CCCCOC(=O)/C=C/c1ccc(OC(=O)OC)c(OC(=O)OC)c1	n	n	n	n	n	n
CCN(CC(=O)NCc1cccs1)C(=O)Cc1ccc(Cl)c(Cl)c1	n	n	n	n	n	n
O=C(CN(C(=O)CCC(=O)Nc1ccccn1)c1ccc(F)cc1)NCc1ccc(F)cc1	n	n	n	n	n	n
Cc1noc(C)c1NC(=O)N(C)C[C@H]1Oc2ccc(NS(=O)(=O)c3ccc(F)cc3)cc2C(=O)N([C@H](C)CO)C[C@@H]1C	n	n	n	n	n	n
Cc1cccc(NC(=S)Nc2cccc(C)n2)n1	n	73	n	n	n	n
O=[N+]([O-])c1cc([N+](=O)[O-])c(Oc2cc(Cl)cc(Cl)c2)cc1NN1CCCCC1	n	n	n	n	n	n
CCOC(=O)CSc1nnc(-c2ccc(OC)cc2)n1CC	n	n	n	n	n	n
O=c1[nH]c2cc3c(cc2cc1CN(Cc1nnnn1CC1CCCO1)C1CCCC1)OCO3 (centres undefined)	n	n	n	n	n	n
COC(=O)c1cc2c(C)nn(-c3ccccc3)c2s1	n	n	n	n	x	n
Cc1cccc(N2C(=O)CC(Sc3ccccc3C(=O)O)C2=O)c1 (centres undefined)	n	n	n	n	n	n
CN(C)c1ccc(C=c2c3ccccc3n3c2cc(-c2ccccc2)[n+]3C)cc1	n	88.9	74.2	u	x	n
CNC(=O)c1ccc(NC(=O)CC23CC4CC(CC(C4)C2)C3)cc1	n	n	n	n	n	n
O=C(Nc1ccc([N+](=O)[O-])cc1)Nc1ccc(N2CCOCC2)c2nonc12	n	77	n	n	n	n
O=S(=O)(NCc1ccccc1)c1ccc(S(=O)(=O)N(Cc2cccs2)CC2CCCO2)cc1 (centres undefined)	n	n	n	n	89.5	n
COc1cccc(-n2cc(CN(C)Cc3nc(Cc4ccccc4)no3)cn2)c1	n	n	n	n	n	n
O=C(CSc1ccc2ccccc2n1)N/N=C/c1ccccc1O	n	n	n	n	n	55
CC(=O)Nc1ccc(NC(=O)CNC(=O)c2cccc(C)c2)cc1	n	n	n	n	n	n
Cc1cc(C)c(OCCN2CCOCC2)c(Cl)c1	n	n	n	n	n	n
CCC(C(=O)N1CCCCCC1)n1nc(C)n2c(cc3occc32)c1=O (centres undefined)	n	n	n	n	n	n
Cc1cc(NC(=O)COC(=O)C(C)Oc2ccc(Cl)cc2Cl)no1 (centres undefined)	n	n	n	n	n	n
O=C(CCN1CCCC1Cc1ccccc1)c1ccc2c(c1)OCCO2 (centres undefined)	n	100.2	n	n	n	n
CCOC(=O)[C@H]1[C@H]2COc3ccc(OC)cc3[C@@H]2N2C(=O)c3ccccc3NC(=O)[C@@]12C	n	n	n	n	n	n
O=C(CNC(=O)C(c1ccccc1)c1ccccc1)N/N=C/c1ccc(O)cc1O	n	n	n	n	n	56
